Measurements collected from several papers.
Compare with care: the assays were run in different laboratories.
Target: Mitogen-activated protein kinase kinase kinase 10 (MAP3K10, Homo sapiens, UniProt Q02779)

| SMILES | read-out | method | tested at | remaining binding |
| --- | --- | --- | --- | --- |
| C[C@@H](c1ccc(-n2cnc3c(N)ncnc32)cc1)N1CCc2nn(C)c(Cc3ccccc3)c2C1=O | binding | competition with immobilised ligand | 0.1 µM | 82% |
| c1cncc(-c2cccc(Nc3nccc(NC4CCCCC4)n3)c2)c1 | binding | competition with immobilised ligand | 10 µM | 49% |
| CN(CCCC(F)(F)F)c1nccc(-c2cnn3ncccc23)n1 | binding |  | 1 µM | 0% |
| c1ccc(N2CCN(Cc3nc4ccccc4[nH]3)CC2)nc1 | binding | competition with immobilised ligand | 1 µM | 93% |
| O=C(NCCCN1CCOCC1)c1ccc(Nc2nccc(-c3cc4ccccc4s3)n2)cc1 | binding | competition with immobilised ligand | 1 µM | 37% |
| CN(C)c1nccc(-c2cnc3ncccn23)n1 | binding |  | 1 µM | 72% |
| O=C(Nc1c[nH]nc1C(=O)NC1CCNCC1)c1cc(F)cc(F)c1 | binding | competition with immobilised ligand | 1 µM | 100% |
| N[C@@H]1CCN(c2nccc(-c3cnn4ncccc34)n2)C1 | binding |  | 1 µM | 100% |
| Cc1cc(-n2nc(Cc3cc(F)cc(C(F)(F)F)c3)nc2C)ccc1C(N)=O | cell-free assay | competition with immobilised ligand | 1 µM | 95% |
| O=C(c1ccc(Nc2ncc(Cl)c(-c3ccc(Cl)s3)n2)cc1)N1CCC(N2CCCC2)CC1 | binding | competition with immobilised ligand | 1 µM | 0% |
| FC(F)(F)Oc1cccc(-c2cnc3ccc(-c4ccncc4)nn23)c1 | cell-free assay | competition with immobilised ligand | 5 µM | 58% |
| C[C@H](c1cccc(C#N)c1)n1cc(Cl)cc(C(N)=O)c1=N | cell-free assay | competition with immobilised ligand | 1 µM | 100% |
| CN(c1nccc(-c2cnn3ncccc23)n1)C1CC1 | binding |  | 1 µM | 76% |
| O=C(c1ccc(Nc2nccc(-c3cc4ccccc4s3)n2)cc1)N1CCC(N2CCCC2)CC1 | binding | competition with immobilised ligand | 1 µM | 21% |
| CC(=O)N1CCC(c2ccc(C(=O)NC(=N)N)cc2C(F)(F)F)CC1 | cell-free assay | competition with immobilised ligand | 1 µM | 95% |
| CN(C)c1ncc(F)c(-c2cnn3ncccc23)n1 | binding |  | 1 µM | 100% |
| CNC(=O)[C@@H]1CC[C@@H](n2c(-c3ccc4cnccc4c3)nc3ccc(C(=O)NCc4cccc(C(N)=O)c4)cc32)C1 | binding | competition with immobilised ligand | 1 µM | 86% |
| Cc1c(NC(=O)c2cc(C(N)=O)nc3cc(F)ccc23)c(C(F)(F)F)nn1Cc1ccc(C#N)cc1 | cell-free assay | competition with immobilised ligand | 1 µM | 92% |
| CC1CCCN1c1nccc(-c2cnn3ncccc23)n1 (stereo not drawn) | binding |  | 1 µM | 100% |
| COc1ccc2c(c1)O[C@H](c1ccc(OC)c(OC)c1)C[C@@H]2NC(=O)C1(c2ccc3c(c2)OC(F)(F)O3)CC1 | cell-free assay | competition with immobilised ligand | 1 µM | 97% |
| COc1cnc(Nc2cccc(S(N)(=O)=O)c2)nc1N1CCN(c2ccccc2)CC1 | binding | competition with immobilised ligand | 1 µM | 89% |
